Assay results reported in ChEMBL document CHEMBL1133473, “Synthesis and antiviral activity of 4-benzyl pyridinone derivatives as potent and selective non-nucleoside human immunodeficiency virus type 1 reverse transcriptase inhibitors” (J Med Chem, 2000).
“And” between values parts separate entries of the source, which are not always exact repeats. Equal entries are not always repeated.

Columns and labels:
CEM-SS [1] = test: Tested for inhibitory concentration on HIV-I Lai wild type in CEM-SS cell line; format: functional, cell-based; settings: Homo sapiens
Method in brief: (§1)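 CEM-SS lymphocytic cells infected with 100 TCID50 of HIV-1 LAI, or of the nevirapine-resistant N119 strain carrying an RT codon 181 mutation. Virus adsorbed 30 min, unbound virus removed by two washes, then cells cultured 5 days with serial compound dilutions. Read-out: RT activity of particles released into the supernatant. IC50 from a computer median effect plot of dose-effect data.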

CEM-SS [2] = test: Tested for cytotoxic concentration on HIV-I Lai wild type in CEM-SS cell line; format: functional; settings: Homo sapiens
Method in brief: (§2)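 CEM-SS cells, uninfected, cultured 5 days with compound. Compounds were taken from a DMSO solution at 10^-2 M (10^-3 M or lower if insoluble), diluted 1:100 in medium, then serially diluted in medium.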

[3] = system: Human immunodeficiency virus 1; test: Inhibitory concentration against HIV-1 AZTres.; format: functional, organism-based
Method in brief: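 AZT-resistant HIV-1 isolate A018 G910-6 tested in cell culture; virus production measured as RT activity of particles released into the culture supernatant.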

[4] = system: Human immunodeficiency virus 1; test: Inhibitory concentration against HIV-1 Bal/Mono; format: functional, organism-based
Method in brief: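 Macrophage-tropic HIV-1 Bal in monocyte-derived macrophages kept serum-free in AIM V medium with 100 U/mL GM-CSF. Virus output measured as supernatant particle-associated RT activity.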

[5] = Inhibitory concentration against HIV-2 D 194; format: functional
Method in brief: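 Cell-based antiviral assay against this HIV-2 isolate. Compounds were dissolved in DMSO as 10^-2 M stocks, or 10^-3 M or lower when insoluble, diluted 1% in culture medium, then serially diluted in medium. Virus production was read as reverse transcriptase activity of particles released into the culture supernatant. IC50 was taken from a median-effect plot of the dose-effect data.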

[6] = system: Human immunodeficiency virus 1; test: Tested for cytotoxic concentration on HIV-I nevirapine resistant strain.; format: functional; method in brief: as §2
[7] = system: Human immunodeficiency virus 1; test: Tested for inhibitory concentration on HIV-I nevirapine resistant strain.; format: functional, organism-based; method in brief: as §1
MT4 [8] = test: Cytotoxicity against MT-4 cells infected with HIV-1 AZTres; format: functional; settings: Homo sapiens
MT4 [9] = test: Cytotoxicity against MT-4 cells infected with HIV-1 IIIB strain; format: functional; settings: Homo sapiens
[10] = Cytotoxicity against Macrophages infected with HIV-1 Bal/Mono; format: functional; settings: Human immunodeficiency virus 1
[11] = Cytotoxicity against PBMC cells infected with HIV-1 IIIB strain; format: functional; settings: Human immunodeficiency virus 1, PBMC
[12] = Cytotoxicity against PBMC cells infected with HIV-2 D 194; format: functional; settings: Human immunodeficiency virus 2, PBMC
[13] = system: Human immunodeficiency virus 1; test: Selectivity index is the ratio of CC50 to IC50; format: functional
[14] = system: Human immunodeficiency virus 1; test: Inhibitory concentration against HIV-1 IIIB strain; format: functional, organism-based
Method in brief: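 MT4 cells infected with HIV-1 IIIB; antiviral effect read as protection from virus-induced cytopathogenicity by MTT. Compounds taken from DMSO stock, diluted in culture medium.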

[15] = system: Human immunodeficiency virus 1; test: Selectivity index is the ratio of CC50 to IC50 against HIV-1 nevirapine resistant strain; format: functional
[16] = target: Human immunodeficiency virus type 1 reverse transcriptase (Human immunodeficiency virus 1, UniProt Q72547); test: Tested for inhibitory concentration on HIV-1 Reverse transcriptase in the presence of poly(c)-oligo-(dG)
Method in brief: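 Recombinant HIV-1 RT purified from yeast, 20-50 nM. Reaction at 37 °C for 10 min in 50 mM Tris-HCl pH 8.0, 5 mM MgCl2, 4 mM DTT, 80 mM KCl, BSA, 0.48 A260 units/mL poly(C)-oligo(dG) (5:1), 2 µM dGTP plus [3H]dGTP. Stopped with cold 10% TCA plus 0.1 M pyrophosphate; precipitates filtered, scintillation counted. Compounds dissolved in DMSO.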

SMILES	IC50 (CEM-SS [1]) [nM]	CC50 (CEM-SS [2]) [nM]	SI [13]	other results
CCc1c(C)nc(OC)c(NC(=O)C(C)(C)C)c1Cc1cc(C)cc(C)c1	> 100000	> 100000		
CCc1c(C)[nH]c(=O)c(NC(C)=O)c1Cc1cc(C)cc(C)c1	100	> 10000	>100	IC50 [3]: 440 nM; IC50 [4]: 200 nM; IC50 [5]: > 10000 nM; CC50 [6]: > 10000 nM; IC50 [7]: > 10000 nM; CC50 (MT4 [8]): > 10000 nM; CC50 (MT4 [9]): > 10000 nM; CC50 [10]: > 10000 nM; CC50 [11]: > 10000 nM; CC50 [12]: > 10000 nM
CCc1cc(N)c(O)nc1C	30000	> 100000	>3	
CCc1c(C)nc(O)c(NCc2cc(C)c(C)cc2OC)c1Cc1cc(C)cc(C)c1	1000	> 1000		
CCc1c(C)nc(O)c(NC(=O)CNC(=O)OC(C)(C)C)c1Cc1cc(C)cc(C)c1	6700	86000	12	
CCOCn1c(Cc2cc(C)cc(C)c2)c(CC)c(=O)[nH]c1=O	1.6	207000	130000	
CCc1c(C)nc(O)c(N)c1C(O)c1cc(C)cc(C)c1 (centres undefined)	1000	> 10000	>10	IC50 [3]: 420 nM; IC50 [4]: 180 nM; IC50 [5]: > 10000 nM; IC50 [14]: 3400 nM and 690 nM; CC50 [6]: > 10000 nM; IC50 [7]: 4500 nM; SI [15]: >2; CC50 (MT4 [8]): > 10000 nM; CC50 (MT4 [9]): 10000 nM; CC50 [10]: > 10000 nM; CC50 [11]: > 10000 nM; CC50 [12]: > 10000 nM
CCc1c(C)nc(O)c(NC(=O)C(C)(C)C)c1C(C)(O)c1cc(C)cc(C)c1 (centres undefined)	12000	> 100000	>8	
CCC(=O)Nc1c(O)ncc(C)c1Sc1cc(C)cc(C)c1	41400		>2	
CCOC(=O)Nc1c(O)nc(C)c(CC)c1Cc1cc(C)cc(C)c1	460	> 10000	>21	
Cc1cc(C)cc(Sc2c(C)cnc(O)c2NC=O)c1	6600		>15	
CCc1c(C)nc(OC)c(NC(C)=O)c1C(C)(OC(C)=O)c1cc(C)cc(C)c1 (centres undefined)	2500	> 10000	>4	
CCc1c(C)nc(O)c(NC(C)=O)c1Sc1cc(C)cc(C)c1	50		1600	
CCc1c(C)nc(OC)c(NC(=O)C(C)(C)C)c1C(O)c1cc(C)cc(C)c1 (centres undefined)	> 1000	> 1000		
CCc1c(C)nc(O)c(NC(=O)CN)c1Cc1cc(C)cc(C)c1	18	> 100000	>5555	
CCc1c(C)nc(O)c([N+](=O)[O-])c1Sc1cc(C)cc(C)c1				IC50 [7]: 260 nM
CC(C)=CCN1Cc2cc(Cl)cc3[nH]c(=S)n(c23)C[C@@H]1C				CC50 [6]: > 10000 nM; IC50 [7]: > 10000 nM

SMILES	IC50 (CEM-SS [1]) [nM]	CC50 (CEM-SS [2]) [nM]	SI [13]	other results
CCc1cc(NCc2cc(C)c(C)cc2OC)c(O)nc1C	8			
CCc1c(C)nc(OC)c(NC(=O)C(C)(C)C)c1Cc1ccccc1	> 1000	> 1000		
CCc1c(C)nc(OC)c(NC(=O)C(C)(C)C)c1C(OC(C)=O)c1cc(C)cc(C)c1 (centres undefined)	10000	> 10000	>1	
CCc1cc(NC(=O)C(C)(C)C)c(OC)nc1C	> 100000	> 100000		
CCc1c(C)[nH]c(=O)c(NC=O)c1Cc1cc(C)cc(C)c1	3	> 10000	>3333	IC50 [3]: 71 nM; IC50 [4]: 21 nM; IC50 [5]: > 10000 nM; CC50 [6]: > 10000 nM; IC50 [7]: 2900 nM; SI [15]: >3; CC50 (MT4 [8]): > 10000 nM; CC50 (MT4 [9]): > 10000 nM; CC50 [10]: > 10000 nM; CC50 [11]: > 10000 nM; CC50 [12]: > 10000 nM; IC50 [16]: 200 nM
CCc1c(C)nc(O)c(N)c1Cc1ccccc1	730	> 100000	>136	
CCc1c(C)nc(O)c(N)c1C(=O)c1cc(C)cc(C)c1	6	> 10000	>1666	IC50 [3]: 25 nM; IC50 [4]: 17 nM; IC50 [5]: > 10000 nM; IC50 [14]: 85 nM and 20 nM; CC50 [6]: > 10000 nM; IC50 [7]: 1300 nM; SI [15]: >7; CC50 (MT4 [8]): > 10000 nM; CC50 (MT4 [9]): > 10000 nM; CC50 [10]: > 10000 nM; CC50 [11]: > 10000 nM; CC50 [12]: > 10000 nM; IC50 [16]: 100 nM
CCOC(=O)Nc1c(O)ncc(C)c1Sc1cc(C)cc(C)c1	7500		>13	
CCc1c(C)nc(OC)c(NC(=O)C(C)(C)C)c1C(C)(O)c1cc(C)cc(C)c1 (centres undefined)	> 10000	> 10000		
CCc1c(C)nc(OC)c2c1C(c1cc(C)cc(C)c1)OC(O)(C(C)(C)C)N2 (centres undefined)	4200	> 10000	>2	
CCC(=O)Nc1c(Cc2cc(C)cc(C)c2)c(CC)c(C)[nH]c1=O	4600	> 10000	>2	
CCc1c(C)[nH]c(=O)c(N(C)C)c1Cc1cc(C)cc(C)c1	0.2	> 1000	>5000	IC50 [3]: 0.2 nM; IC50 [4]: 0.004 nM; IC50 [5]: > 1000 nM; IC50 [14]: 2.4 nM and 0.58 nM; CC50 [6]: > 1000 nM; IC50 [7]: 40 nM; SI [15]: >25; CC50 (MT4 [8]): > 1000 nM; CC50 (MT4 [9]): > 1000 nM; CC50 [10]: > 1000 nM; CC50 [11]: > 1000 nM; CC50 [12]: > 1000 nM; IC50 [16]: 20 nM
CCOCn1c(Cc2cc(C)cc(C)c2)c(C(C)C)c(=O)[nH]c1=O	0.6	43000	72000	
CCc1c(C)nc(OC)c2c1C(c1cc(C)cc(C)c1)OC(C(C)(C)C)=N2 (centres undefined)	> 10000	> 10000		
CCc1c(C)[nH]c(=O)c(NC)c1Cc1cc(C)cc(C)c1	30	> 10000	>333	IC50 [3]: 76 nM; IC50 [4]: 720 nM; IC50 [5]: > 10000 nM; CC50 [6]: > 10000 nM; IC50 [7]: 1700 nM; SI [15]: >5.5 and >10; CC50 (MT4 [8]): > 10000 nM; CC50 (MT4 [9]): > 10000 nM; CC50 [10]: > 10000 nM; CC50 [11]: > 10000 nM; CC50 [12]: > 10000 nM
Cc1c(Sc2ccccc2)n(COCc2ccccc2)c(=O)[nH]c1=O				IC50 [16]: 300 nM
Cc1cn([C@H]2C[C@H](N=[N+]=[N-])[C@@H](CO)O2)c(=O)[nH]c1=O [ZIDOVUDINE]	3		>33333	
